In ChEMBL document CHEMBL4177770, “Discovery of MK-6169, a Potent Pan-Genotype Hepatitis C Virus NS5A Inhibitor with Optimized Activity against Common Resistance-Associated Substitutions” (J Med Chem, 2018):
Substitutions are numbered along the chain they refer to.

Columns and labels:
[1] = biological target: T1, Nonstructural protein 5A (Hepatitis C virus) (UniProt Q5L478); assay: Inhibition of NS5A in HCV genotype 1a infected in HuH7 replicon cells assessed as decrease in viral replication after 3 days by RT-PCR method; assay type: cell-based; conditions: Hepatitis C virus subtype 1a
T1 sequence (whole entry): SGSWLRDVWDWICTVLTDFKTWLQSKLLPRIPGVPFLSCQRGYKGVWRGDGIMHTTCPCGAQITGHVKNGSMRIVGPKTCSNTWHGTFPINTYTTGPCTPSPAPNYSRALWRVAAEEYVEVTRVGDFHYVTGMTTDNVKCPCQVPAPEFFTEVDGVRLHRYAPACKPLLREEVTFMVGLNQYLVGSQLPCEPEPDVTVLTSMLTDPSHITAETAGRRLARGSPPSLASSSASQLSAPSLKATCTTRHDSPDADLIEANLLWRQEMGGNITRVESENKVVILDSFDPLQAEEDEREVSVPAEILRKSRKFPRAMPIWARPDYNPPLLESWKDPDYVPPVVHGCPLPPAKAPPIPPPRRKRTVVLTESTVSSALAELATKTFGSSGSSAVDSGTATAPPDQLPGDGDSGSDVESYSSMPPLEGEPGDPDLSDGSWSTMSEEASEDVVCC

[2] = biological target: T1, Nonstructural protein 5A (Hepatitis C virus); assay: Inhibition of NS5A in HCV genotype 1b infected in HuH7 replicon cells assessed as decrease in viral replication after 3 days by RT-PCR method; assay type: cell-based; conditions: Hepatitis C virus subtype 1b
[3] = biological target: T1, Nonstructural protein 5A (Hepatitis C virus); assay: Inhibition of NS5A L31M mutant in HCV genotype 2b infected in HuH7 replicon cells assessed as decrease in viral replication after 3 days by RT-PCR method; assay type: cell-based; conditions: Hepatitis C virus subtype 2b
[4] = biological target: T1, Nonstructural protein 5A (Hepatitis C virus); assay: Inhibition of NS5A in HCV genotype 3a infected in HuH7 replicon cells assessed as decrease in viral replication after 3 days by RT-PCR method; assay type: cell-based; conditions: Hepatitis C virus subtype 3a
[5] = biological target: T1, Nonstructural protein 5A (Hepatitis C virus); assay: Inhibition of NS5A in HCV genotype 4a infected in HuH7 replicon cells assessed as decrease in viral replication after 3 days by RT-PCR method; assay type: cell-based; conditions: Hepatitis C virus subtype 4a
[6] = system: T2, Nonstructural protein 5A (Hepatitis C virus), Q5L478 [Y93H]; assay: Inhibition of NS5A Y93H mutant in HCV genotype 1a infected in HuH7 replicon cells assessed as decrease in viral replication after 3 days by RT-PCR method; assay type: cell-based; conditions: Hepatitis C virus subtype 1a
T2 sequence (whole entry): T1 sequence (whole entry) with Y93H

[7] = biological target: T1, Nonstructural protein 5A (Hepatitis C virus); assay: Inhibition of NS5A L31V mutant in HCV genotype 1a infected in HuH7 replicon cells assessed as decrease in viral replication after 3 days by RT-PCR method; assay type: cell-based; conditions: Hepatitis C virus subtype 1a
[8] = system: Hepatitis C virus subtype 1a; assay: Resistance ratio of EC90 for NS5A L31V mutant in HCV genotype 1a infected in HuH7 replicon cells to EC90 for NS5A in HCV genotype 1a infected in HuH7 replicon cells; assay type: cell-based
[9] = system: Hepatitis C virus subtype 1a; assay: Resistance ratio of EC90 for NS5A Y93H mutant in HCV genotype 1a infected in HuH7 replicon cells to EC90 for NS5A in HCV genotype 1a infected in HuH7 replicon cells; assay type: cell-based
[10] = Resistance ratio of EC90 for NS5A in HCV genotype 1b infected in HuH7 replicon cells to EC90 for NS5A in HCV genotype 1a infected in HuH7 replicon cells; assay type: cell-based
[11] = Resistance ratio of EC90 for NS5A L31M mutant in HCV genotype 2b infected in HuH7 replicon cells to EC90 for NS5A in HCV genotype 1a infected in HuH7 replicon cells; assay type: cell-based
[12] = Resistance ratio of EC90 for NS5A in HCV genotype 3a infected in HuH7 replicon cells to EC90 for NS5A in HCV genotype 1a infected in HuH7 replicon cells; assay type: cell-based
[13] = Resistance ratio of EC90 for NS5A in HCV genotype 4a infected in HuH7 replicon cells to EC90 for NS5A in HCV genotype 1a infected in HuH7 replicon cells; assay type: cell-based
[14] = Half life in Wistar Han rat at 2 mg/kg, iv by LC/MS method; assay type: ADME, organism-based; conditions: in vivo
Summary of the method: (§1)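 Male Wistar Han rats, two per group, dosed IV at 2 mg/kg in 60% PEG200. Plasma was obtained by centrifuging the blood, and compound concentrations were measured by LC/MS.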

[15] = Clearance in Wistar Han rat at 2 mg/kg, iv by LC/MS method; assay type: ADME, organism-based; conditions: in vivo; summary of the method: as §1
[16] = AUC in Wistar Han rat at 10 mg/kg, po by LC/MS method; assay type: ADME, organism-based; conditions: in vivo
Summary of the method: (§2)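 Male Wistar Han rats, two per dosing group, dosed orally at 10 mg/kg in 10% TWEEN. Plasma was separated from collected blood by centrifugation and analysed by LC/MS.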

[17] = Cmax in Wistar Han rat at 10 mg/kg, po by LC/MS method; assay type: ADME, organism-based; parameters: dose 10 mg/kg, route oral; conditions: in vivo; summary of the method: as §2
[18] = Drug level in Wistar Han rat at 10 mg/kg, po measured at 24 hrs by LC/MS method; assay type: ADME, organism-based; conditions: in vivo, read-out: Drug uptake; summary of the method: as §2
[19] = Oral bioavailability in Wistar Han rat at 10 mg/kg by LC/MS method; assay type: ADME, organism-based; conditions: in vivo; summary of the method: as §2

Structure (SMILES)	EC90 [1]	EC90 [2]	EC90 [3]	EC90 [4]	EC90 [5]	EC90 [6]	EC90 [7]	Ratio [8]	Ratio [9]	Ratio [10]	Ratio [11]	Ratio [12]	Ratio [13]	half-life [14]	clearance [15]	AUC [16]	Cmax [17]	concentration at 24 h [18]	bioavailability [19]
COC(=O)N[C@H](C(=O)N1CCC[C@H]1c1ncc(-c2cc(F)c3c(c2)O[C@@H](c2cc4c(s2)CCC4)n2c-3cc3cc(-c4cnc([C@@H]5CCCN5C(=O)[C@@H](NC(=O)OC)C5CCOCC5)[nH]4)ccc32)[nH]1)C(C)C	5 pM	5 pM	64 pM	22 pM	4 pM	39 pM	13 pM	< 10	< 10	< 10	< 10	< 10	< 10	–	–	–	–	–	–
COC(=O)N[C@H](C(=O)N1CCC[C@H]1c1ncc(-c2cc(F)c3c(c2)O[C@@H](c2cc4ccccc4s2)n2c-3cc3cc(-c4cnc([C@@H]5CCCN5C(=O)[C@@H](NC(=O)OC)C5CCOCC5)[nH]4)ccc32)[nH]1)C(C)C	5 pM	3 pM	57 pM	11 pM	4 pM	111 pM	8 pM	–	20	–	–	–	–	–	–	–	–	–	–
COC(=O)N[C@H](C(=O)N1CCC[C@H]1c1ncc(-c2cc(F)c3c(c2)O[C@@H](c2ccc(C4CC4)s2)n2c-3cc3cc(-c4cnc([C@@H]5CCCN5C(=O)[C@@H](NC(=O)OC)[C@H]5CCOC(C)(C)C5)[nH]4)ccc32)[nH]1)C(C)C	4 pM	7 pM	27 pM	9 pM	7 pM	18 pM	2 pM	–	–	–	–	–	–	5.2 h	11 mL/min/kg	0.24 µM·h	25 nM	1 nM	1.6%
COC(=O)N[C@H](C(=O)N1CCC[C@H]1c1ncc(-c2cc(F)c3c(c2)O[C@@H](c2ccc(C(F)F)s2)n2c-3cc3cc(-c4cnc([C@@H]5CCCN5C(=O)[C@@H](NC(=O)OC)C5CCOCC5)[nH]4)ccc32)[nH]1)C(C)C	4 pM	6 pM	16 pM	10 pM	4 pM	15 pM	5 pM	< 10	< 10	< 10	< 10	< 10	< 10	–	–	–	–	–	–
COC(=O)N[C@H](C(=O)N1CCC[C@H]1c1ncc(-c2cc(F)c3c(c2)O[C@@H](c2cnc(C4CC4)s2)n2c-3cc3cc(-c4cnc([C@@H]5CCCN5C(=O)[C@@H](NC(=O)OC)[C@@H]5CCOC(C)(C)C5)[nH]4)ccc32)[nH]1)C(C)C	6 pM	6 pM	15 pM	15 pM	7 pM	29 pM	6 pM	–	–	–	–	–	–	4 h	9 mL/min/kg	0.51 µM·h	60 nM	4 nM	2.8%
COC(=O)N[C@H](C(=O)N1CCC[C@H]1c1ncc(-c2cc(F)c3c(c2)O[C@@H](c2ccc(C4CC4)s2)n2c-3cc3cc(-c4cnc([C@@H]5CCCN5C(=O)[C@@H](NC(=O)OC)C5CCOC6(CC6)C5)[nH]4)ccc32)[nH]1)C(C)C (stereo partly drawn)	6 pM	4 pM	36 pM	8 pM	4 pM	49 pM	7 pM	–	–	–	–	–	–	5.7 h	5 mL/min/kg	0.58 µM·h	57 nM	4 nM	1.9%
CCc1ccc([C@@H]2Oc3cc(-c4cnc([C@@H]5CCCN5C(=O)[C@@H](NC(=O)OC)[C@@H]5CCOC(C)(C)C5)[nH]4)cc(F)c3-c3cc4cc(-c5cnc([C@@H]6CCCN6C(=O)[C@@H](NC(=O)OC)C(C)C)[nH]5)ccc4n32)s1	33 pM	67 pM	349 pM	82 pM	106 pM	155 pM	46 pM	–	–	–	–	–	–	5.9 h	9 mL/min/kg	0.23 µM·h	20 nM	2 nM	1.2%
COC(=O)N[C@H](C(=O)N1CCC[C@H]1c1ncc(-c2ccc3c(c2)cc2n3[C@H](c3ccc(C4CC4)s3)Oc3cc(-c4cnc([C@@H]5CCCN5C(=O)[C@@H](NC(=O)OC)[C@@H]5CCOC(C)(C)C5)[nH]4)cc(F)c3-2)[nH]1)C(C)C	6 pM	5 pM	31 pM	13 pM	4 pM	36 pM	1 pM	–	–	–	–	–	–	6 h	9 mL/min/kg	0.45 µM·h	40 nM	4 nM	2%
CCc1ncc([C@@H]2Oc3cc(-c4cnc([C@@H]5CCCN5C(=O)[C@@H](NC(=O)OC)C(C)C)[nH]4)cc(F)c3-c3cc4cc(-c5cnc([C@@H]6CCCN6C(=O)[C@@H](NC(=O)OC)[C@@H]6CCOC(C)(C)C6)[nH]5)ccc4n32)s1	6 pM	5 pM	41 pM	6 pM	4 pM	17 pM	5 pM	–	–	–	–	–	–	5.3 h	29 mL/min/kg	0.05 µM·h	10 nM	1 nM	0.8%
COC(=O)N[C@H](C(=O)N1CCC[C@H]1c1ncc(-c2cc(F)c3c(c2)O[C@@H](c2ccc(C4CC4)s2)n2c-3cc3cc(-c4cnc([C@@H]5CCCN5C(=O)[C@@H](NC(=O)OC)C5CCO[C@@H](C)C5)[nH]4)ccc32)[nH]1)C(C)C (stereo partly drawn)	5 pM	7 pM	23 pM	8 pM	7 pM	13 pM	2 pM	–	–	–	–	–	–	5.5 h	11 mL/min/kg	0.19 µM·h	21 nM	1 nM	1.3%
CCc1ccc([C@@H]2Oc3cc(-c4cnc([C@@H]5CCCN5C(=O)[C@@H](NC(=O)OC)C(C)C)[nH]4)cc(F)c3-c3cc4cc(-c5cnc([C@@H]6CCCN6C(=O)[C@@H](NC(=O)OC)[C@@H]6CCOC(C)(C)C6)[nH]5)ccc4n32)s1	5 pM	6 pM	28 pM	9 pM	7 pM	38 pM	3 pM	–	–	–	–	–	–	5.2 h	8 mL/min/kg	0.78 µM·h	110 nM	4 nM	3.5%
